Reference: ChEMBL document CHEMBL1671645, “Pharmacokinetics and absorption of posaconazole oral suspension under various gastric conditions in healthy volunteers” (Antimicrob Agents Chemother, 2009)

Tests used:
[1] = test system: Homo sapiens; test: AUC in healthy human at 400 mg BID, po administered as suspension for 7 days coadministered with nutritional supplement; assay type: ADME, organism-based, Plasma; conditions: in vivo, 168 h
Procedure, shortened: (§1)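 Twelve healthy subjects took oral suspension for 7 days as 400 mg BID or 200 mg QID, either fasting or with a Boost-type nutritional supplement, in a crossover with 14–21 day washouts. Nonfat snacks of 800 cal/day or less were allowed. Plasma was sampled 0–168 h after the day-7 morning dose only and analysed by LC-MS/MS. AUC is AUC_τ, normalized to dose.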

[2] = test system: Homo sapiens; test: AUC in fasted healthy human at 200 mg QID, po administered as suspension for 7 days; assay type: ADME, organism-based, Plasma; conditions: in vivo, 168 h; procedure, shortened: as §1
[3] = AUC in fasted healthy human at 400 mg administered as single dose suspension; assay type: ADME, organism-based; conditions: plasma
[4] = AUC in healthy human at 400 mg administered as single dose suspension coadministered with nutritional supplement and 4 mg loperamide as two 2 mg tablets; assay type: ADME, organism-based; conditions: plasma
Procedure, shortened: (§2)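 A three-way crossover in 13 healthy subjects gave one 400 mg oral suspension dose with a nutritional supplement, either alone, with metoclopramide 10 mg orally three times daily on the day before and the day of dosing, or with a single 4 mg dose of loperamide. Plasma was taken 0–168 h for LC-MS/MS. Analysis was noncompartmental.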

[5] = Tmax in fasted healthy human at 400 mg BID, po administered as suspension for 7 days; assay type: ADME, organism-based; conditions: in vivo
Procedure, shortened: (§3)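 Healthy volunteers given oral suspension (40 mg/ml) for 7 days, fasted or with nutritional supplement (Boost); four-way crossover, 14–21-day washout, nonfat snacks ≤800 cal/day allowed. On day 7 only the morning dose was given; plasma sampled predose to 168 h after it. LC-MS/MS (LLOQ 5.00 ng/ml). t1/2 = ln(2)/K from log-linear terminal slope; Tmax as median.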

[6] = test system: Homo sapiens; test: Apparent total body clearance in fasted healthy human at 400 mg BID, po administered as suspension for 7 days; assay type: ADME, organism-based; conditions: in vivo, 168 h; procedure, shortened: as §1
[7] = Apparent total body clearance in healthy human at 400 mg administered as single dose suspension coadministered with nutritional supplement and 10 mg metoclopramide; assay type: ADME, organism-based; conditions: in vivo, po; procedure, shortened: as §2
[8] = Apparent total body clearance in healthy human at 400 mg administered as single dose suspension coadministered with nutritional supplement and 4 mg loperamide as two 2 mg tablets; assay type: ADME, organism-based; conditions: in vivo, po; procedure, shortened: as §2
[9] = Half life in fasted healthy human at 200 mg QID, po administered as suspension for 7 days; assay type: ADME, organism-based; conditions: in vivo; procedure, shortened: as §3
[10] = Half life in healthy human at 200 mg QID, po administered as suspension for 7 days coadministered with nutritional supplement; assay type: ADME, organism-based; conditions: in vivo; procedure, shortened: as §3
[11] = Half life in healthy human at 400 mg administered as single dose suspension coadministered with nutritional supplement; assay type: ADME, organism-based; conditions: in vivo
Procedure, shortened: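 Single oral suspension dose with nutritional supplement, alone or with metoclopramide 10 mg orally three times daily on the day before and the day of dosing; three-way crossover, 7–10-day washout. EDTA plasma predose to 168 h, LC-MS/MS (LLOQ 5.00 ng/ml). t1/2 = ln(2)/K from terminal slope; Tmax median.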

[12] = Apparent volume of distribution in fasted healthy human at 400 mg administered as single dose suspension coadministered with proton pump inhibitor; assay type: ADME, organism-based; conditions: in vivo, read-out: Vc/F
Procedure, shortened: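 This was a four-way crossover in 12 healthy subjects with 7–10 day washouts. Each took one fasting 400 mg oral suspension dose, with 12 oz ginger ale and/or esomeprazole 40 mg once each morning on days −2 to 1, with dosing on day 1. Plasma was sampled 0–168 h and measured by LC-MS/MS (LLOQ 5.00 ng/ml). Analysis was noncompartmental, with CL/F = dose/AUC_I and V/F = (CL/F)/K.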

[13] = test system: Homo sapiens; test: Toxicity in healthy human assessed as adverse events at 400 mg administered as single dose suspension; assay type: organism-based; conditions: in vivo
Procedure, shortened: (§4)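 Healthy volunteers monitored for adverse events, vital signs, clinical laboratory values and 12-lead ECG. Adverse events tabulated by body system or organ class and severity and summarized by treatment across the crossover regimens.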

[14] = test system: Homo sapiens; test: Toxicity in healthy human assessed as adverse events at 400 mg administered as single dose suspension coadministered with acidic carbonated beverage and proton pump inhibitor; assay type: organism-based; set-up: scale not given: the % may be the effect or the level left; conditions: in vivo; procedure, shortened: as §4
[15] = test system: Homo sapiens; test: Toxicity in healthy human assessed as adverse events at 400 mg BID, po administered as suspension for 7 days coadministered with nutritional supplement; assay type: organism-based; conditions: in vivo, 168 h; procedure, shortened: as §4
[16] = test system: Homo sapiens; test: Toxicity in healthy human assessed as adverse events at 400 mg administered as single dose suspension 5 mins before consumption of high fat meal; assay type: organism-based; conditions: in vivo; procedure, shortened: as §4
[17] = test system: Homo sapiens; test: Toxicity in healthy human assessed as adverse events at 400 mg administered as single dose suspension after consumption of high fat meal; assay type: organism-based; conditions: in vivo; procedure, shortened: as §4
[18] = test system: Homo sapiens; test: Toxicity in healthy human assessed as adverse events at 400 mg administered as single dose suspension coadministered with nutritional supplement; assay type: organism-based; conditions: in vivo; procedure, shortened: as §4
[19] = test system: Homo sapiens; test: Toxicity in healthy human assessed as adverse events at 400 mg administered as single dose suspension coadministered with nutritional supplement and 10 mg metoclopramide; assay type: organism-based; conditions: in vivo; procedure, shortened: as §4
[20] = test system: Homo sapiens; test: Toxicity in healthy human assessed as dizziness at 200 mg QID, po administered as suspension for 7 days; assay type: organism-based; conditions: in vivo, 168 h; procedure, shortened: as §4
[21] = test system: Homo sapiens; test: Toxicity in healthy human assessed as headache at 200 mg QID, po administered as suspension for 7 days; assay type: organism-based; conditions: in vivo, 168 h
Procedure, shortened: (§5)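 Healthy volunteers (n = 12) took oral posaconazole suspension (40 mg/ml) for 7 days in a four-way randomized crossover with a 14- to 21-day washout. Subjects stayed fasted throughout, with nonfat snacks up to 800 cal/day allowed. Where given, Boost was taken with each dose. Safety covered adverse events, vital signs, clinical labs and 12-lead ECG, with AEs tabulated by body system and severity per treatment.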

[22] = test system: Homo sapiens; test: Toxicity in healthy human assessed as headache at 200 mg QID, po administered as suspension for 7 days coadministered with nutritional supplement; assay type: organism-based; conditions: in vivo, 168 h; procedure, shortened: as §5
[23] = test system: Homo sapiens; test: Toxicity in healthy human assessed as nausea at 400 mg administered as single dose suspension coadministered with nutritional supplement and 10 mg metoclopramide; assay type: organism-based; conditions: in vivo
Procedure, shortened: (§6)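 Three-way randomized crossover in 13 healthy volunteers with a 7- to 10-day washout. Each period was one 400-mg oral posaconazole suspension dose with a nutritional supplement. Metoclopramide 10 mg was given orally three times daily on the day before and the day of dosing; loperamide was a single 4 mg. Safety was assessed from adverse events, tabulated by body system and severity per treatment.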

[24] = test system: Homo sapiens; test: Toxicity in healthy human assessed as fatigue at 400 mg administered as single dose suspension coadministered with nutritional supplement; assay type: organism-based; conditions: in vivo; procedure, shortened: as §6
[25] = test system: Homo sapiens; test: Toxicity in healthy human assessed as fatigue at 400 mg administered as single dose suspension coadministered with nutritional supplement and 10 mg metoclopramide; assay type: organism-based; conditions: in vivo; procedure, shortened: as §6
[26] = Cmax in healthy human plasma at 200 mg QID, po administered as suspension for 7 days coadministered with nutritional supplement; assay type: ADME, organism-based; set-up: dose 200 mg, route oral; procedure, shortened: as §1
[27] = Cmax in fasted healthy human plasma at 400 mg administered as single dose suspension 5 mins before consumption of high fat meal; assay type: ADME, organism-based; set-up: dose 400 mg
Procedure, shortened: (§7)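 In a crossover of 12 healthy subjects, each took a single 400 mg oral suspension dose 5 min before, midway through (about 10 min into a 20-min meal), or 20 min after a high-fat meal of about 50 g fat. Plasma was drawn 0–168 h and measured by LC-MS/MS. Parameters are noncompartmental, with AUC to the last measurable time.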

[28] = Cmax in fasted healthy human plasma at 400 mg administered as single dose suspension after consumption of high fat meal; assay type: ADME, organism-based; set-up: dose 400 mg; procedure, shortened: as §7
[29] = Cmax in healthy human plasma at 400 mg administered as single dose suspension coadministered with nutritional supplement; assay type: ADME, organism-based; set-up: dose 400 mg; procedure, shortened: as §2

With `CC[C@@H]([C@H](C)O)n1ncn(-c2ccc(N3CCN(c4ccc(OC[C@@H]5CO[C@@](Cn6cncn6)(c6ccc(F)cc6F)C5)cc4)CC3)cc2)c1=O` [POSACONAZOLE] the AUC [1] was 80600 ng·h/mL, the AUC [2] was 132000 ng·h/mL and the AUC [3] was 4280 ng·h/mL. The AUC [4] was 10400 ng·h/mL, the Tmax [5] was 6 h and the CL/F [6] was 54.6 L/h. It also gave a CL/F [7] of 993 mL/min, a CL/F [8] of 743 mL/min and a half-life [9] of 34.7 h. It also gave a half-life [10] of 27.8 h, a half-life [11] of 24.3 h and a Vd/F [12] of 4350 L. For the same compound, the Activity [13] was 25%, the Activity [14] was 25% and the Activity [15] was 75%. It also gave an Activity [16] of 25%, an Activity [17] of 25% and an Activity [18] of 38%. For the same compound, the Activity [19] was 38%, the Activity [20] was 33% and the Activity [21] was 25%. For the same compound, the Activity [22] was 25%, the Activity [23] was 23% and the Activity [24] was 15%. The Activity [25] was 15%, the Cmax [26] was 2160 ng/mL and the Cmax [27] was 274 ng/mL. The Cmax [28] was 544 ng/mL and the Cmax [29] was 303 ng/mL.
